HUVEC prolif 384 = human endothelial cell proliferation inhibition | viability, % at 10 µM (by protocol) | HUVEC proliferation, CellTiter-Glo luminescence, 72 h; active compounds read low | 86,000 tested, 1.1% active;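 active = viability at or below 30%; inactive = viability above 30%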
bCat KO growth = beta-catenin-lacking colon tumor cell growth suppression | HCT116 beta-catenin knockout viability, CellTiter-Glo, 60 h; active compounds read low | viability, % at 10 µM | 140,000 tested, 1.5% active | AID 818;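 active = viability at or under a set limit, the compound median less 4 SD, cut at about 6% in these data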
PTEN del growth = growth suppressors of cells with PTEN tumor suppressor deletion | HCT116 PTEN-null viability, CellTiter-Glo, 60 h; active compounds read low | 140,000 tested, 1.2% active | viability, % at 10 µM;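 active = viability at or below a set limit, 4 SD under the median of all tested compounds, cut at about 3.7% in these data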;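 also: PTEN knockout HCT116 line with beta catenin targeted HCT116 as companion control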
Fibroblast inh = blocks proliferation of human lung fibroblasts; AID 719; viability, % at 10 µM; LL 47 human lung fibroblast viability, ATP luminescence; active compounds read low; 85,000 tested, 1.1% active;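 active = viability at or below 50% in the single dose screen; inactive = viability above 50%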;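 also: compound exposure lasted 72 h before the ATP readout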
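Material: human LL 47 lung fibroblast cells; quantity: 1,150 cells/well; medium: IMEM plus 15% FBS; doses: 0.1% DMSO in all compound wells; timing: overnight attachment after seeding, then 72 h compound exposure at 37 °C; detection: CellTiter-Glo luminescence; measure: % viability of median cell-only signal; controls: cell-only wells, no compound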
H69AR growth 86K = growth inhibitors of human H69AR lung tumor cells. H69AR lung tumor viability, ATP luminescence, 72 h; active compounds read low. viability, % at 10 µM. 85,000 tested, 6% active;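 active = viability at or below 40%; inactive = viability above 40%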;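 also: multidrug resistant small cell line overexpressing MRP-1 efflux transporter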
Hits are given with their value; - = inactive; . = not tested or not shown. The sample as a whole holds a higher share of hits than the screen did.

SMILES	HUVEC prolif 384	bCat KO growth	PTEN del growth	Fibroblast inh	H69AR growth 86K
CCOC(=O)c1c(NC(=O)Cc2cccs2)sc(C(=O)NC2CCCC2)c1C	-	-	-	-	27.8
COc1ccc(C2=CC(c3c(C)nn(-c4ccccc4)c3Cl)n3nnnc3N2)cc1OC (configuration not stated)	-	-	-	-	24.5
CCn1cnc2c1c(=O)n(CC(=O)Nc1ccc3c(c1)OC(F)(F)O3)c(=O)n2Cc1ccccc1	-	-	-	-	32
Cc1nn(Cc2ccc(Cl)cc2Cl)c(C)c1NC(=O)CCl	-	-	-	23.2	1.6
COc1ccc(CC(=O)Nc2cc(C)c3c(=O)oc4ccccc4c3n2)cc1	-	.	.	-	22.1
CCCc1nc2ccccc2c(C(=O)OCC(=O)NCc2ccco2)c1CC	-	-	-	-	-
Cc1cc(N2CCN(Cc3ccccc3)CC2)n2nc(C)c(-c3ccccc3)c2n1	-	-	-	-	19
CC(C)c1ccc(N(CC(=O)NCCSC(C)(C)C)S(C)(=O)=O)cc1	-	-	-	-	-
CC(C)(NCc1ccccc1Cl)C(=O)O	-	.	.	-	-
CCOC(=O)CNC(=O)C(=O)c1c(O)[nH]c2ccccc12	-	-	-	48.1	-
Cc1cc(N2CCOCC2)nc(SCc2ccc(Cl)cc2Cl)n1	.	-	-	.	.
CCOc1ccc(-c2nnn(CC(=O)Nc3cc(OC)ccc3OC)n2)cc1OCC	-	-	-	-	-
O=C(CO/N=C/c1ccccc1O)N1CCc2ccccc21	.	-	-	.	.
COc1ccc(OCCn2c(=N)n(CCO)c3ccccc32)cc1	-	-	-	-	-
CCC(=O)Nc1cccc(C(=O)/C=C/c2cc(Br)ccc2OC)c1	.	0.8	0.7	.	.
CCN(CC)c1ccc2c(c1)oc(=O)c1c(Cl)cc(=O)oc12	-	3.0	2.0	11.0	1.9
O=C(CC(NC(=O)c1ccccc1)c1ccccc1)Nc1cccc2ccccc12 (configuration not stated)	.	-	-	.	.
COc1ccccc1C1C=C(c2ccc(C)cc2)Nc2nnnn21 (configuration not stated)	-	-	-	-	18.5
CCOC(=O)c1ccc(NC(=O)CCc2nc(-c3ccccc3)no2)cc1	-	-	-	-	-
COc1ccccc1CCNCc1ccc(OC)c(OCc2ccccc2)c1	.	-	-	.	.
CC(C)CSc1nc2c(=O)[nH][nH]c(=O)c2n1Cc1ccccc1	-	-	-	-	-
Cc1ccc(OCC(=O)N/N=C/c2cccn2C)cc1	-	-	-	-	-
CN1CCN(c2c3c(c(C#N)c4nc5ccccc5n24)CCCC3)CC1	-	.	.	-	-
CCCCNc1cc(C)nc(NCc2ccccc2)n1	4.4	1.3	1.5	-	9.9
O=C(CC(Nc1ccc(Cl)cc1)C(=O)O)c1ccccc1 (configuration not stated)	-	-	-	-	-
SMILES	HUVEC prolif 384	bCat KO growth	PTEN del growth	Fibroblast inh	H69AR growth 86K
Cc1ccc(N2C(N)=C(C#N)C(c3cccnc3)C3=C2CCCC3=O)cc1 (configuration not stated)	-	-	-	-	30
O=C(Nc1ccc2nn(-c3ccccc3)nc2c1)c1ccc2c(c1)OCCO2	-	-	-	.	-
CCOC(=O)c1c(NC(C)=O)sc2c1CCC(C=O)=C2Sc1ccccc1	-	-	.	18	4.6
CCOC(=O)c1cnc(SCc2nc(N)nc(Nc3ccc(C)cc3)n2)nc1N	-	-	-	-	35.2
CCOc1ccc(NCc2cc3c(C(C)(C)C)nn(-c4ccccc4)c3[nH]c2=O)cc1	.	2.3	1.2	.	.
CCN(CC)CCn1c(=N)n(CCO)c2ccccc21	-	-	-	-	-
COC(=O)c1ccc2c(=O)n(CCC3=CCCCC3)c(SCC(=O)N3CCCC3)nc2c1	-	.	.	-	-
Cc1c(C(=O)OCC(C)C)[nH]c2c1C(=O)CC(c1cccs1)C2 (configuration not stated)	-	-	-	-	20.9
CCCCC(CCCC)=N/N=C/c1c(O)n(CC)c2cc(C3=NNC(=O)CC3)ccc12	-	-	-	-	33.3
CCCCn1c(=N)n(CCOc2ccc(C)cc2)c2ccccc21	.	1.9	1.9	.	.
Cc1ccc(NC(=O)c2cc(NC(=O)C3CC=CCC3C(=O)O)ccc2N2CCOCC2)cc1Cl (configuration not stated)	-	-	-	-	-
C#CCSc1nnc(-c2ccc(OC)cc2)o1	-	-	-	-	19
O=C(c1cc(-c2cccs2)nc2ccccc12)N1CCN(S(=O)(=O)c2cccc(F)c2)CC1	-	-	-	-	21
CCc1cc2c(NCc3ccco3)ncnc2s1	-	-	-	-	-
N#Cc1c(N2CCCC(O)C2)nc(N)c2c(N)nc3c(c12)CC(=O)N3C12CC3CC(CC(C3)C1)C2 (configuration not stated)	16	-	-	-	3.3
COc1cc(/C=C2/C(=N)N3C=CSC3=NC2=O)ccc1OCCCOc1ccccc1C	14.9	-	-	-	6.1
Oc1ccc2ccccc2c1/C=N/Nc1nnc(-c2ncc[nH]2)c2ccccc12	.	4.9	2.1	.	.
COc1ccc(Cl)cc1NC(=O)Nc1cccc([N+](=O)[O-])c1C	.	3.1	-	.	.
Cc1ccc(-c2cc(C(=O)N3CCOCC3)c3ccccc3n2)cc1	-	-	-	-	-
COCCOc1cc(Nc2nnc(C(F)(F)F)s2)c(Cl)cc1Cl	-	-	-	-	13.2
O=C(Nc1ccccc1C(=O)OCC(=O)c1c[nH]c2ccccc12)c1ccco1	.	-	-	.	.
Fc1ccc(-c2n[nH]c(=S)n2/N=C/c2c[nH]c3ccccc23)cc1	.	-	-	.	.
Cn1c(-c2ccc(F)cc2)cnc1NCc1cccc(F)c1	-	-	-	-	36
Cc1cc(N2CCC(C)CC2)nc(NCc2ccccc2)n1	.	2.8	-	.	.
CCN(CC)S(=O)(=O)c1ccc(N2CCN(S(=O)(=O)c3ccc4c(c3)OCCO4)CC2)nc1	-	-	-	-	-
SMILES	HUVEC prolif 384	bCat KO growth	PTEN del growth	Fibroblast inh	H69AR growth 86K
O=C(CC(c1ccccc1)c1ccco1)Nc1nccs1 (configuration not stated)	.	-	-	.	.
COc1ccc(-c2c(C)nn3c(N4CCN(Cc5ccccc5)CC4)cc(C)nc23)cc1OC	-	-	-	-	17
O=C(/C=C/c1ccccc1)CC(O)(c1ccccc1)C(F)(F)F (configuration not stated)	26	3.9	.	35	2.0
Cc1ccc(N2CCCCn3c2nc2c3c(=O)n(CC(=O)O)c(=O)n2C)cc1	-	-	-	-	-
N#Cc1ccc(N2CCN(C(=O)c3cccc(F)c3)CC2)c(F)c1	-	-	-	-	-
CCOc1ccc(-c2nnn(CC(=O)NCc3ccco3)n2)cc1OCC	-	-	-	-	-
CCN(CC)c1ccc2c(C)c(-c3ccc(N)cc3)c(=O)oc2c1	-	-	-	-	-
